Reference: ChEMBL document CHEMBL1122172, “Syntheses and diuretic activity of 1,2-dihydro-2-(3-pyridyl)-3H-pyrido[2,3-d]pyrimidin-4-one and related compounds” (1982)
Where “and” joins values, the source holds several entries; their conditions need not be identical. Identical values can stand only once.

Tests used:
Assay type in all cases: functional, Urine
Rattus norvegicus [1] = test: Diuretic activity by measuring the urinary output at the dose of 25 mg/kg
Outline: (§1)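 Male Sprague–Dawley rats (195–225 g) were fasted and deprived of water for 18 h. The compound was given orally, dissolved in 25 mL/kg saline; controls got saline alone. Groups of eight were housed as pairs in metabolism cages. Urine volume was read at 2 and 5 h, with total Na+, Cl− and K+ mequiv excreted. Values are mean ± SEM, N = 8.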

Rattus norvegicus [2] = test: Diuretic activity by measuring the urinary output at the dose of 50 mg/kg
Outline: (§2)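 Groups of eight male Sprague–Dawley-derived rats, fasted 18 h with water ad libitum, received oral doses by dosing needle in 5% acacia–isotonic saline; the vehicle served as control. Rats were placed in metabolism cages with no food or water, and urine was collected for 5 h. Bladders were then emptied by pulling at the tail base (modified Lipschitz method).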

Rattus norvegicus [3] = test: Total Cl- milliequivalents excretion in diuretic test at the dose of 25 mg/kg; outline: as §1
Rattus norvegicus [4] = test: Total Cl- milliequivalents excretion in diuretic test at the dose of 50 mg/kg
Rattus norvegicus [5] = test: Total K+ milliequivalents excretion in diuretic test at the dose of 25 mg/kg; outline: as §1
Rattus norvegicus [6] = test: Total Na+ milliequivalents excretion in diuretic test at the dose of 25 mg/kg; outline: as §1
Rattus norvegicus [7] = test: Diuretic activity by measuring the urinary output at the dose of 100 mg/kg; outline: as §2
Rattus norvegicus [8] = test: Diuretic activity by measuring the urinary output at the dose of 400 mg/kg; outline: as §2
Rattus norvegicus [9] = test: Diuretic activity by measuring the urinary output at the dose of 75 mg/kg; outline: as §2
Rattus norvegicus [10] = test: Total Cl- milliequivalents excretion in diuretic test at the dose of 75 mg/kg
Rattus norvegicus [11] = test: Total Na+ milliequivalents excretion in diuretic test at the dose of 75 mg/kg; conditions: 75 mg/kg
Rattus norvegicus [12] = test: Diuretic activity by measuring the urinary output after 2 hr at the dose of 25 mg/kg
Outline: (§3)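 Male Sprague–Dawley rats (195–225 g) were fasted and deprived of water for 18 h, then dosed orally with compound dissolved in 25 mL/kg saline. Controls got 25 mL/kg saline alone. Groups of eight were used, housed two rats per metabolism cage right after dosing. Urine volume was collected at 2 h and 5 h after dosing. Values are mean ± SEM per cage pair, N = 8.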

Rattus norvegicus [13] = test: Diuretic activity by measuring the urinary output after 5 hr at the dose of 25 mg/kg; outline: as §3
Rattus norvegicus [14] = test: Total Cl- milliequivalents excretion in diuretic test at the dose of 27 mg/kg
Outline: (§4)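 Oral dosing was in 25 mL/kg saline to male Sprague–Dawley rats (195–225 g) after 18 h without food or water, with saline-only controls. Groups of eight were kept two per metabolism cage. Urinary Na+, Cl− and K+ were reported as total mequiv excreted, with electrolyte analysis done externally. Values are mean ± SEM of two rats per cage, N = 8.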

Rattus norvegicus [15] = test: Total Cl- milliequivalents excretion in diuretic test at the dose of 81 mg/kg; outline: as §4
Rattus norvegicus [16] = test: Total Cl- milliequivalents excretion in diuretic test at the dose of 9 mg/kg; outline: as §4
Rattus norvegicus [17] = test: Total K+ milliequivalents excretion in diuretic test at the dose of 27 mg/kg; outline: as §4
Rattus norvegicus [18] = test: Total K+ milliequivalents excretion in diuretic test at the dose of 3 mg/kg; outline: as §4
Rattus norvegicus [19] = test: Total K+ milliequivalents excretion in diuretic test at the dose of 81 mg/kg; outline: as §4
Rattus norvegicus [20] = test: Total Na+ milliequivalents excretion in diuretic test at the dose of 27 mg/kg; outline: as §4
Rattus norvegicus [21] = test: Total Na+ milliequivalents excretion in diuretic test at the dose of 3 mg/kg; outline: as §4
Rattus norvegicus [22] = test: Total Na+ milliequivalents excretion in diuretic test at the dose of 81 mg/kg; outline: as §4
Rattus norvegicus [23] = test: Total Na+ milliequivalents excretion in diuretic test at the dose of 9 mg/kg; outline: as §4
Rattus norvegicus [24] = test: Diuretic activity by measuring the urinary output after 2 hr at the dose of 27 mg/kg; outline: as §3
Rattus norvegicus [25] = test: Diuretic activity by measuring the urinary output after 2 hr at the dose of 3 mg/kg; outline: as §3
Rattus norvegicus [26] = test: Diuretic activity by measuring the urinary output after 2 hr at the dose of 81 mg/kg; outline: as §3
Rattus norvegicus [27] = test: Diuretic activity by measuring the urinary output after 2 hr at the dose of 9 mg/kg; outline: as §3
Rattus norvegicus [28] = test: Diuretic activity by measuring the urinary output after 5 hr at the dose of 27 mg/kg; outline: as §3
Rattus norvegicus [29] = test: Diuretic activity by measuring the urinary output after 5 hr at the dose of 3 mg/kg; outline: as §3
Rattus norvegicus [30] = test: Diuretic activity by measuring the urinary output after 5 hr at the dose of 81 mg/kg; outline: as §3
Rattus norvegicus [31] = test: Diuretic activity by measuring the urinary output after 5 hr at the dose of 9 mg/kg; outline: as §3
Rattus norvegicus [32] = test: Total K+ milliequivalents excretion in diuretic test at the dose of 9 mg/kg; outline: as §4
Rattus norvegicus [33] = test: Total Cl- milliequivalents excretion in diuretic test at the dose of 3 mg/kg; outline: as §4

Which Control (Rattus norvegicus [1]) does the source give for Cn1cccc1C1NC(=O)c2cccnc2N1 (stereo unspecified) here?
Its Control is 124%.

And the Control (Rattus norvegicus [2])?
The Control was 113%.

What about the Excretion (Rattus norvegicus [3]) of the same molecule?
Its Excretion is 1.4 m equiv.

What about the Excretion (Rattus norvegicus [4]) of the same molecule?
The Excretion was 1 m equiv.

What about the Excretion (Rattus norvegicus [5]) of the same molecule?
The Excretion was 0.3 m equiv.

What about the Excretion (Rattus norvegicus [6]) of the same molecule?
Its Excretion is 1.5 m equiv.

O=C1NC(c2ccco2)Nc2ncccc21 (stereo unspecified) was tested. Which Control (Rattus norvegicus [7]) did it give?
Its Control is 194%.

What about the Control (Rattus norvegicus [1]) of the same molecule?
The Control was 121%.

What about the Control (Rattus norvegicus [8]) of the same molecule?
Its Control is 193%.

With O=C1NC(c2ccc(C(F)(F)F)cc2)Nc2ncccc21 (stereo unspecified) as the molecule, how does the Control (Rattus norvegicus [1]) read?
The Control was 106%.

And the Control (Rattus norvegicus [9])?
Its Control is 98%.

And the Excretion (Rattus norvegicus [3])?
The Excretion was 1.4 m equiv.

What about the Excretion (Rattus norvegicus [10]) of the same molecule?
Its Excretion is 1.3 m equiv.

And the Excretion (Rattus norvegicus [5])?
Its Excretion is 0.4 m equiv.

What about the Excretion (Rattus norvegicus [6]) of the same molecule?
The Excretion was 1.3 m equiv.

What about the Excretion (Rattus norvegicus [11]) of the same molecule?
The Excretion was 1.2 m equiv and 0.4 m equiv.

What does the source list for CN1C(=O)c2cccnc2NC1c1ccco1 (stereo unspecified)?
Control (Rattus norvegicus [7]): 233%; Control (Rattus norvegicus [1]): 209%; Control (Rattus norvegicus [8]): 95%; Excretion (Rattus norvegicus [3]): 1.8 m equiv; Excretion (Rattus norvegicus [5]): 0.8 m equiv; Excretion (Rattus norvegicus [6]): 1.8 m equiv; Excretion (Rattus norvegicus [12]): 4.6 mL; Excretion (Rattus norvegicus [13]): 12.2 mL

With CC(C)c1ccc(C2NC(=O)c3cccnc3N2)cc1 (stereo unspecified) as the molecule, how does the Control (Rattus norvegicus [1]) read?
Its Control is 137%.

What about the Control (Rattus norvegicus [9]) of the same molecule?
Its Control is 114%.

What about the Excretion (Rattus norvegicus [3]) of the same molecule?
Its Excretion is 1.6 m equiv.

And the Excretion (Rattus norvegicus [10])?
The Excretion was 1.4 m equiv.

What about the Excretion (Rattus norvegicus [5]) of the same molecule?
The Excretion was 0.6 m equiv.

And the Excretion (Rattus norvegicus [6])?
The Excretion was 1.5 m equiv.

And the Excretion (Rattus norvegicus [11])?
Its Excretion is 1.3 m equiv and 0.6 m equiv.

With O=C1NC(c2cc(Br)co2)Nc2ncccc21 (stereo unspecified) as the molecule, how does the Control (Rattus norvegicus [7]) read?
Its Control is 94%.

And the Control (Rattus norvegicus [1])?
The Control was 101%.

And the Control (Rattus norvegicus [8])?
Its Control is 110%.

How did the Control (Rattus norvegicus [7]) turn out when Oc1nc(-c2ccco2)nc2ncccc12 was run?
The Control was 212%.

And the Control (Rattus norvegicus [1])?
Its Control is 167%.

And the Control (Rattus norvegicus [8])?
Its Control is 36%.

Which results are given for O=C1NC(c2cccnc2)Nc2[nH]cnc21 (stereo unspecified)?
Control (Rattus norvegicus [1]): 138%; Excretion (Rattus norvegicus [3]): 1.3 m equiv; Excretion (Rattus norvegicus [5]): 0.6 m equiv; Excretion (Rattus norvegicus [6]): 1.4 m equiv

Which Control (Rattus norvegicus [7]) does the source give for O=C1NC(c2cccnc2)Nc2ncccc21 (stereo unspecified) here?
The Control was 220%.

What about the Control (Rattus norvegicus [1]) of the same molecule?
The Control was 221%.

What about the Control (Rattus norvegicus [8]) of the same molecule?
The Control was 185%.

What about the Excretion (Rattus norvegicus [3]) of the same molecule?
The Excretion was 2.8 m equiv.

What about the Excretion (Rattus norvegicus [14]) of the same molecule?
Its Excretion is 2.6 m equiv.

What about the Excretion (Rattus norvegicus [15]) of the same molecule?
Its Excretion is 2.6 m equiv.

And the Excretion (Rattus norvegicus [16])?
The Excretion was 1.3 m equiv.

What about the Excretion (Rattus norvegicus [5]) of the same molecule?
The Excretion was 0.6 m equiv.

What about the Excretion (Rattus norvegicus [17]) of the same molecule?
The Excretion was 0.6 m equiv.

And the Excretion (Rattus norvegicus [18])?
The Excretion was 0.4 m equiv.

And the Excretion (Rattus norvegicus [19])?
The Excretion was 0.4 m equiv.

And the Excretion (Rattus norvegicus [6])?
Its Excretion is 2.5 m equiv.

And the Excretion (Rattus norvegicus [20])?
The Excretion was 2.2 m equiv.

What about the Excretion (Rattus norvegicus [21]) of the same molecule?
Its Excretion is 1.4 m equiv.

What about the Excretion (Rattus norvegicus [22]) of the same molecule?
Its Excretion is 2.6 m equiv.

What about the Excretion (Rattus norvegicus [23]) of the same molecule?
The Excretion was 1.1 m equiv.

And the Excretion (Rattus norvegicus [12])?
The Excretion was 8 mL.

What about the Excretion (Rattus norvegicus [24]) of the same molecule?
The Excretion was 10.4 mL.

And the Excretion (Rattus norvegicus [25])?
The Excretion was 4.4 mL.

And the Excretion (Rattus norvegicus [26])?
The Excretion was 6 mL.

And the Excretion (Rattus norvegicus [27])?
Its Excretion is 3 mL.

What about the Excretion (Rattus norvegicus [13]) of the same molecule?
The Excretion was 21 mL.

What about the Excretion (Rattus norvegicus [28]) of the same molecule?
The Excretion was 20.1 mL.

What about the Excretion (Rattus norvegicus [29]) of the same molecule?
The Excretion was 8.1 mL.

And the Excretion (Rattus norvegicus [30])?
Its Excretion is 19.6 mL.

What about the Excretion (Rattus norvegicus [31]) of the same molecule?
Its Excretion is 7.6 mL.

And the Excretion (Rattus norvegicus [32])?
The Excretion was 0.4 m equiv.

And the Excretion (Rattus norvegicus [33])?
Its Excretion is 1.6 m equiv.

Which results are given for CN1C(=O)c2cccnc2NC1c1cccnc1 (stereo unspecified)?
Control (Rattus norvegicus [9]): 149%; Excretion (Rattus norvegicus [10]): 1.7 m equiv
